The results in this text go back to ChEMBL document CHEMBL4004810, “Pharmacokinetics of the Individual Major Components of Polymyxin B and Colistin in Rats” (J Nat Prod, 2017).

Positions of bridges follow the written chain, without caps; N, C: chain ends. Non-standard residues stand in square brackets, D forms with d. Residues, ends and D or L forms follow the SMILES beside them. *: point of attachment. Heptanoyl(6-Me) = CC(C)CCCCC(=O)*; X1 = CC[C@@H](C)CCCCC(=O)*; X2 = CC[C@H](C)CCCCC(=O)*; Octanoyl = CCCCCCCC(=O)*; Dab = NCC[C@H](N)C(=O)O

A short description of data set [1]: Plasma concentration in Sprague-Dawley rat at 0.8 mg/kg, iv administered as single bolus dose after 360 mins by LC-MS/MS analysis. It counts as ADME, organism-based. The gist of the method: (§1)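 Jugular vein (dosing) and carotid artery (sampling) cannulated rats, recovered one day; 4 groups, n = 4, each given a 0.8 mg/kg iv bolus of one component. Blood sampled predose and at 10–360 min; urine collected in chilled metabolic cages over 0–6 h and 6–24 h. Plasma and urine quantified by LC-MS/MS (calibration 0.1–8.0 mg/L); parameters by noncompartmental analysis.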

A short description of data set [2]: Total clearance in Sprague-Dawley rat at 0.8 mg/kg, iv administered as single bolus dose by LC-MS/MS analysis. Type of data set: ADME, organism-based. The conditions noted are these: in vivo. The gist of the method:
as §1

The nature of data set [3]: Volume of distribution in Sprague-Dawley rat at 0.8 mg/kg, iv administered as single bolus dose by LC-MS/MS analysis. Particulars: in vivo. Type of data set: ADME, organism-based. The gist of the method:
as §1

Data set [4] can be described thus: Elimination half life in Sprague-Dawley rat at 0.8 mg/kg, iv administered as single bolus dose by LC-MS/MS analysis. Type of data set: ADME, organism-based. The conditions noted are these: in vivo, read-out: beta t1/2. In outline: as §1
The nature of data set [5]: AUC (0 to infinity) in Sprague-Dawley rat at 0.8 mg/kg, iv administered as single bolus dose by LC-MS/MS analysis. It counts as ADME, organism-based. More on the design: dose 0.8 mg/kg, route intravenous, time infinity. Particulars: in vivo. The gist of the method: as §1
Data set [6] in a line: Drug recovery in Sprague-Dawley rat urine at 0.8 mg/kg, iv administered as single bolus dose by LC-MS/MS analysis. It counts as ADME, organism-based. Particulars: read-out: Drug recovery. The gist of the method:
as §1

Data set [7] in a line: Protein binding in Sprague-Dawley rat plasma at 5 mg/L after 30 mins by ultracentrifugation based LC-MS/MS method. It counts as ADME, cell-free. Particulars: read-out: PPB (converted). The gist of the method: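 Drug-free rat plasma spiked with 5 mg/L component in triplicate, incubated 30 min at 37 °C, then ultracentrifuged 215000g for 4 h at 37 °C. Two replicates sampled protein-free supernatant, one sampled total resuspension; both measured by LC-MS/MS. % bound = (total − supernatant)/total × 100.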

Data set [8] is described as follows: Clearance in Sprague-Dawley rat at 4 mg/kg, iv administered as single bolus cassette dose by UPLC-MS/MS analysis. Particulars: in vivo. It counts as ADME, organism-based.
A short description of data set [9]: Protein binding in rat plasma up to 10 ug/ml after 2 hrs by LC-MS/MS based ultrafiltration method. The conditions noted are these: read-out: PPB (converted).
Data set [10] in a line: Total clearance in Sprague-Dawley rat at 1 mg/kg, iv administered as bolus dose by HPLC analysis. The conditions noted are these: in vivo. It counts as ADME, organism-based.

By clearance is commonly meant a measure of how efficiently the substance is removed, as volume per time. Read a low clearance as inefficient removal. As a reminder, the Vd is the apparent volume that relates the amount in the body to the concentration in plasma or blood. Low values mean confinement near the circulation, high ones extensive tissue distribution. As usually defined, the AUC(0-inf) is the area under the concentration-time curve extrapolated to infinity. `CC[C@@H](C)CCCCC(=O)N[C@@H](CCN)C(=O)N[C@H](C(=O)N[C@@H](CCN)C(=O)N[C@H]1CCNC(=O)[C@H]([C@@H](C)O)NC(=O)[C@H](CCN)NC(=O)[C@H](CCN)NC(=O)[C@H](CC(C)C)NC(=O)[C@@H](Cc2ccccc2)NC(=O)[C@H](CCN)NC1=O)[C@@H](C)O` (X1-[Dab]T[Dab][Dab][Dab][dF]L[Dab][Dab]T; lactam 4-C) came in with a concentration at 6 h in data set [1] of 200 ng/mL. The clearance in [2] was 2.39 mL/min/kg; in data set [8], 1.65 mL/min/kg. For the same compound, the distribution volume (Vd) in data set [3] amounted to 0.21 L/kg. In data set [4], the half-life turned out to be 1.32 h. For the same compound, the total exposure AUC(0-inf) in data set [5] was 6080 ng·h/mL. Besides, in [6], the dose excreted came to 0.13%. Moreover, in data set [7], the fraction unbound at 0.5 h, 5 mg/L is 0.177. Also, the fraction unbound at 2 h in data set [9] is 0.08.
On to `CC[C@H](C)CCCCC(=O)N[C@@H](CCN)C(=O)N[C@H](C(=O)N[C@@H](CCN)C(=O)N[C@H]1CCNC(=O)[C@H]([C@@H](C)O)NC(=O)[C@H](CCN)NC(=O)[C@H](CCN)NC(=O)[C@H](CC(C)C)NC(=O)[C@@H](CC(C)C)NC(=O)[C@H](CCN)NC1=O)[C@@H](C)O` (X2-[Dab]T[Dab][Dab][Dab][dL]L[Dab][Dab]T; lactam 4-C), for which the values for the clearance in data set [2] and in [10] were 2.75 mL/min/kg and 5.1 mL/min/kg, respectively. In data set [3], this compound returned a Vd of 0.27 L/kg. Besides, the half-life in data set [4] was found to be 1.37 h. In [5], this compound had a total exposure AUC(0-inf) of 5020 ng·h/mL. For the same compound, the dose excreted in [6] turned out to be 0.14%. Moreover, the fraction unbound at 0.5 h, 5 mg/L in data set [7] is 0.434.
Compound `CC(C)CCCCC(=O)N[C@@H](CCN)C(=O)N[C@H](C(=O)N[C@@H](CCN)C(=O)N[C@H]1CCNC(=O)[C@H]([C@@H](C)O)NC(=O)[C@H](CCN)NC(=O)[C@H](CCN)NC(=O)[C@H](CC(C)C)NC(=O)[C@@H](Cc2ccccc2)NC(=O)[C@H](CCN)NC1=O)[C@@H](C)O` [POLYMYXIN B2] ({Heptanoyl(6-Me)}-[Dab]T[Dab][Dab][Dab][dF]L[Dab][Dab]T; lactam 4-C) returned a concentration at 6 h in [1] of 200 ng/mL. Besides, the results for the clearance in [2] and in data set [8] were 1.96 mL/min/kg and 1.69 mL/min/kg, respectively. The same compound had a Vd in data set [3] of 0.23 L/kg. Moreover, the half-life in [4] is 1.58 h. This compound gave a total exposure AUC(0-inf) in data set [5] of 6930 ng·h/mL. Also, the dose excreted in [6] stood at 0.09%. Moreover, the fraction unbound at 0.5 h, 5 mg/L in data set [7] is 0.316. In addition, in data set [9], the fraction unbound at 2 h was 0.08.
Compound `CCCCCCCC(=O)N[C@@H](CCN)C(=O)N[C@H](C(=O)N[C@@H](CCN)C(=O)N[C@H]1CCNC(=O)[C@H]([C@@H](C)O)NC(=O)[C@H](CCN)NC(=O)[C@H](CCN)NC(=O)[C@H](CC(C)C)NC(=O)[C@@H](Cc2ccccc2)NC(=O)[C@H](CCN)NC1=O)[C@@H](C)O` (Octanoyl-[Dab]T[Dab][Dab][Dab][dF]L[Dab][Dab]T; lactam 4-C) had a clearance in [8] of 1.69 mL/min/kg. In [9], the fraction unbound at 2 h is 0.08.
`CC(C)CCCCC(=O)N[C@@H](CCN)C(=O)N[C@H](C(=O)N[C@@H](CCN)C(=O)N[C@H]1CCNC(=O)[C@H]([C@@H](C)O)NC(=O)[C@H](CCN)NC(=O)[C@H](CCN)NC(=O)[C@H](CC(C)C)NC(=O)[C@@H](CC(C)C)NC(=O)[C@H](CCN)NC1=O)[C@@H](C)O` [COLISTIN B] ({Heptanoyl(6-Me)}-[Dab]T[Dab][Dab][Dab][dL]L[Dab][Dab]T; lactam 4-C): the figures for the clearance in data set [2] and in [10] were 3.05 mL/min/kg and 5.3 mL/min/kg, respectively. For the same compound, the volume of distribution (Vd) in data set [3] amounted to 0.37 L/kg. For the same compound, the half-life in data set [4] was 1.52 h. The compound also had an area under the curve AUC(0-inf) in data set [5] of 4600 ng·h/mL. Further, the dose excreted in data set [6] turned out to be 0.24%. For the same compound, in data set [7], the fraction unbound at 0.5 h, 5 mg/L is 0.583.
